Measured values as given in publication PMC4734807 (International Journal of Nanomedicine, 2016).

Experiments:
HepG2 cells = experiment: Cell apoptosis, Annexin V-FITC/PI flow cytometry; assay type: cell-based, human; conditions: 24 hours
Procedure, shortened: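 HepG2 cells grown in high-glucose DMEM with 10% FBS and 1% antibiotics at 37°C, 5% CO2. Seeded at 2×10^5 cells/mL and incubated 24 h. Then exposed 24 h to nanoparticle suspension or drug solution at 1.2, 5 and 20 μg/mL RBG-equivalent, with 5-fluorouracil 20 μg/mL as control. Cells washed in cold PBS and stained with Annexin V-FITC/PI in binding buffer, 15 min at room temperature, then read by flow cytometry.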

HCa-F cells = experiment: In vivo therapeutic effect in HCa-F solid tumor-bearing mice; conditions: for IR (tumor growth inhibition rate) / Number of natural deaths / Tumor weight / Volume growth (incremental tumor volume): 2 mg/kg iv once per day for 7 days; for IR (tumor growth inhibition rate): by tumor weight; for Number of natural deaths: eight mice per group; for Tumor weight / Volume growth (incremental tumor volume): n=8
Procedure, shortened: (§1)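 Male mice, 6 weeks, implanted subcutaneously in the right axilla with washed HCa-F ascites cells (2.0–2.3×10^7 cells/mL, 0.01 mL/g). At a longest tumour diameter of about 14–16 mm, mice randomised to six groups of eight. Dosing 2 mg/kg RBG-equivalent (5-fluorouracil 2 mg/kg) by tail vein, daily for 7 days, in 20% PEG400/saline vehicle. Volume V=a²×b/2 measured before and after dosing. Tumours weighed; IR from mean weights versus vehicle control. Tumour RBG measured in saline homogenates.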

In vitro drug release = assay type: physicochemical; conditions: raw RBG
[1] = tested on: various malignant tumors, such as human hepatocellular carcinoma cells (Bel7402) and human cervical carcinoma cells (HeLa); conditions: e.g. Bel7402, HeLa; cited from earlier work
LD50 = experiment: LD50; set-up: species or system mice; conditions: male, Kunming, mouse, in vivo, iv
[2] = In vivo RBG concentrations in plasma and organs, liver-targeting indexes; set-up: species or system Kunming mice; conditions: for AUC: iv
Procedure, shortened: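 Male Kunming mice, 6 weeks, about 20.9 g, fasted overnight. Single tail-vein dose of 2 mg/kg RBG-equivalent, given as sonicated nanoparticle suspension or as solution, both in 20% PEG400/saline. Ten mice per group sampled at 0.08–24 h: cardiac blood, liver, heart, spleen, lung and kidney. RBG measured by RP-HPLC. AUC0–24 h by trapezoid method. Re is the AUC ratio of formulation to solution; Te is the liver AUC over the non-target organ AUC.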

[3] = In vivo therapeutic effect in HCa-F solid tumor-bearing mice; conditions: male, mouse, tumor, intravenous, 2 mg/kg
Procedure, shortened: as §1

O=c1[nH]cc(F)c(=O)[nH]1 [FS, 5-fluorouracil]
Cell ratio, apoptotic cells (HepG2 cells; 20 μg/mL): 14.2±1.2% | Cell ratio, necrotic cells (HepG2 cells; 20 μg/mL): 22.3±1.6% | Cell ratio, survival cells (HepG2 cells; 20 μg/mL): 63.5±2.0% | IR (tumor growth inhibition rate) (HCa-F cells): 37.19% | Number of natural deaths (HCa-F cells): 1 | Tumor weight (HCa-F cells): 3.26 ± 0.74 g | Volume growth (incremental tumor volume) (HCa-F cells): 3.05±0.72 ^* cm^3

C[C@]12CC[C@H](O)C[C@H]1CC[C@@H]1[C@@H]2CC[C@]2(C)[C@@H](c3ccc(=O)oc3)C[C@H]3O[C@]132 [RBG, Resibufogenin]
Release in the first 2 days (In vitro drug release): 98.78% | IC50 [1]: 1 to 50 nM

C[C@]12CC[C@H](O)C[C@H]1CC[C@@H]1[C@@H]2CC[C@]2(C)[C@@H](c3ccc(=O)oc3)C[C@H]3O[C@]132 [RS, Resibufogenin]
Cell ratio, apoptotic cells (HepG2 cells; 1.2 μg/mL): 21.8±1.5% | Cell ratio, necrotic cells (HepG2 cells; 1.2 μg/mL): 1.6±0.8% | Cell ratio, survival cells (HepG2 cells; 1.2 μg/mL): 76.6±2.2% | Cell ratio, apoptotic cells (HepG2 cells; 5 μg/mL): 33.6±1.6 % | Cell ratio, necrotic cells (HepG2 cells; 5 μg/mL): 0.6±0.5% | Cell ratio, survival cells (HepG2 cells; 5 μg/mL): 65.8±2.7% | Cell ratio, apoptotic cells (HepG2 cells; 20 μg/mL): 45.4±1.7 % | Cell ratio, necrotic cells (HepG2 cells; 20 μg/mL): 0.4±0.4% | Cell ratio, survival cells (HepG2 cells; 20 μg/mL): 54.2±1.9% | LD50 (LD50): 18.9 mg/kg | Te (targeting efficiency), liver versus heart ([2]; AUC liver / AUC heart): 0.6 | Te (targeting efficiency), liver versus kidney ([2]; AUC liver / AUC kidney): 0.8 | Te (targeting efficiency), liver versus lung ([2]; AUC liver / AUC lung): 0.8 | Te (targeting efficiency), liver versus spleen ([2]; AUC liver / AUC spleen): 1.0 | Te (targeting efficiency), overall statement ([2]; liver versus plasma and other organs): < 1 | AUC ([2]; male, Kunming, mouse, heart, 2 mg/kg): 3700 ± 900 ng·h/mL | AUC ([2]; male, Kunming, mouse, kidney, 2 mg/kg): 2700 ± 1000 ng·h/mL | AUC ([2]; male, Kunming, mouse, liver, 2 mg/kg): 2100 ± 900 ng·h/mL | Kp ([2]; male, Kunming, mouse, liver/plasma, intravenous, 2 mg/kg): 0.1 | AUC ([2]; male, Kunming, mouse, lung, 2 mg/kg): 2500 ± 800 ng·h/mL | AUC ([2]; male, Kunming, mouse, plasma, 2 mg/kg): 18600 ± 2100 ng·h/mL | AUC ([2]; male, Kunming, mouse, spleen, 2 mg/kg): 2200 ± 600 ng·h/mL | Retention (slow release) time of RBG in liver ([2]; mice, iv 2 mg/kg RBG): 1 h | concentration at 7 days [3]: 50 ± 20 ng/g | IR (tumor growth inhibition rate) (HCa-F cells): 31.60% | Number of natural deaths (HCa-F cells): 2 | Tumor weight (HCa-F cells): 3.55 ± 0.71 g | Volume growth (incremental tumor volume) (HCa-F cells): 3.16±0.78 cm^3 | MRBG in tumor (HCa-F cells; after 7 days of administration, n=6): 0.19 ± 0.08 µg
